Read-outs that look alike come from different tables or passages of the source.
Columns and labels:
[1] = system: NCI-60 panel of tumor cell lines; experiment: cells; details: Homo sapiens
786–0 = experiment: NCI-60 SRB screen, Renal cancer; type: cell-based
Method in brief: (§1)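 Five-dose NCI-60 protocol (DTP, NCI). Absorbance was read at time zero (Tz), for untreated control (C) and at five compound levels (Ti), with SRB protein-stain end point read spectrophotometrically. GI50 from [(Ti−Tz)/(C−Tz)]×100 = 50; TGI from Ti = Tz; LC50 from [(Ti−Tz)/Tz]×100 = −50. A parameter not reached is given as greater than the highest concentration tested.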

HS 578 T = experiment: NCI-60 SRB screen, Breast cancer; type: cell-based
Method in brief: as §1

MDA-MB-231/ATCC = experiment: NCI-60 SRB screen, Breast cancer; type: cell-based
Method in brief: as §1

A375 cells = experiment: anchorage dependent colony formation assay; type: cell-based, human; details: A375, 10–14 days
Method in brief: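 1000 A375 cells per 60 mm plate adhered for 24 h, then were treated with various test compound doses for 10–14 days. Plates were PBS-washed and fixed in 4% paraformaldehyde (15 min, room temperature). They were stained with 0.2% crystal violet in 20% methanol for 10 min, water-washed and imaged under microscope.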

NCI/ADR-RES = experiment: NCI-60 SRB screen, Ovarian cancer; type: cell-based
Method in brief: as §1

COLO 205 = experiment: NCI-60 SRB screen, Colon cancer; type: cell-based
Method in brief: as §1

TK-10 = experiment: NCI-60 SRB screen, Renal cancer; type: cell-based
Method in brief: as §1

UACC-257 = experiment: NCI-60 SRB screen, Melanoma; type: cell-based
Method in brief: as §1

ERK2 = ERK2 (Rattus norvegicus, UniProt P63086); experiment: steady-state kinetic experiments, ERK2 with varied Mg-ATP; type: biochemical; details: versus ATP, double reciprocal plot
ERK2, sequence (P63086 whole entry): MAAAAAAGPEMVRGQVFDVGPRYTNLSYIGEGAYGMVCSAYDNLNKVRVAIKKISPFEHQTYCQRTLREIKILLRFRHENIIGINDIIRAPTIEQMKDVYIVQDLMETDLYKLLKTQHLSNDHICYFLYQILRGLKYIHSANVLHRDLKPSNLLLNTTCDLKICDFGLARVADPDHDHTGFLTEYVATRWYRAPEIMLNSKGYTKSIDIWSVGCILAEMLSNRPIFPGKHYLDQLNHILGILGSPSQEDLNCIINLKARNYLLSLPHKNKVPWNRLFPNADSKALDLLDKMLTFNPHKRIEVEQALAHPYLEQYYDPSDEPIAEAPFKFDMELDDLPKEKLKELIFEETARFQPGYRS
Method in brief: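 Activated rat ERK2 was run in the radiometric kinase buffer with 50 μM His-Ets-1. Mg-ATP was varied (10–2000 μM) at several fixed test compound concentrations (0–54 μM). Initial rates were taken from product-versus-time plots. Mechanism was assessed from a double-reciprocal plot of 1/V0 versus 1/[Mg-ATP].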

O=C1c2ccccc2C(=O)c2c1oc1c2c(=O)[nH]c2ccc(Cl)cc21 [3b, 2-Chloronaphtho[2′,3′:4,5]furo[3,2-c]quinoline-6,7,12(5H)-trione] was tested. Which GI50 ([1]; read-out: GI50, average across all cell lines tested) did it give?
The GI50 was 0.24 µM.

What about the GI50 ([1]; read-out: GI50 values, range over all cell lines) of the same compound?
Its GI50 is 0.14 to 10.5 µM.

And the CC50 ([1]; read-out: LC50, average)?
The CC50 was 7.58 µM.

What about the TGI (786–0; 786–0, five-dose) of the same compound?
The TGI was 0.54 µM.

And the GI50 (786–0; Homo sapiens, 786-0)?
Its GI50 is 0.22 µM.

What about the CC50 (786–0; Homo sapiens, 786-0, read-out: LC50) of the same compound?
Its CC50 is 2.45 µM.

And the TGI (HS 578 T; HS 578 T, five-dose)?
Its TGI is 1.38 µM.

What about the GI50 (HS 578 T; Homo sapiens, Hs-578T) of the same compound?
The GI50 was 0.26 µM.

What about the CC50 (HS 578 T; Homo sapiens, Hs-578T, read-out: LC50) of the same compound?
Its CC50 is > 100 µM.

And the GI50 (MDA-MB-231/ATCC; Homo sapiens, MDA-MB-231)?
The GI50 was 0.17 µM.

What about the CC50 (MDA-MB-231/ATCC; Homo sapiens, MDA-MB-231, read-out: LC50) of the same compound?
Its CC50 is 2.82 µM.

And the TGI (MDA-MB-231/ATCC; MDA-MB-231/ATCC, five-dose)?
The TGI was 0.51 µM.

What about the “concentration at which inhibition of colony forming ability starts” value (A375 cells) of the same compound?
The value was 10 µM.

And the GI50 (NCI/ADR-RES; Homo sapiens)?
Its GI50 is 0.35 µM.

What about the CC50 (NCI/ADR-RES; Homo sapiens, read-out: LC50) of the same compound?
The CC50 was 34.7 µM.

What about the TGI (NCI/ADR-RES; five-dose) of the same compound?
Its TGI is 1.78 µM.

What about the TGI (COLO 205; COLO 205, five-dose) of the same compound?
Its TGI is 27.54 µM.

And the GI50 (COLO 205; Homo sapiens, COLO 205)?
The GI50 was 10.5 µM.

And the CC50 (COLO 205; Homo sapiens, COLO 205, read-out: LC50)?
The CC50 was 72.4 µM.

What about the GI50 (TK-10; Homo sapiens, TK-10) of the same compound?
The GI50 was 0.38 µM.

What about the CC50 (TK-10; Homo sapiens, TK-10, read-out: LC50) of the same compound?
Its CC50 is 6.03 µM.

And the TGI (TK-10; TK-10, five-dose)?
The TGI was 1.10 µM.

What about the GI50 (UACC-257; Homo sapiens, UACC-257) of the same compound?
The GI50 was 1.32 µM.

And the CC50 (UACC-257; Homo sapiens, UACC-257, read-out: LC50)?
Its CC50 is 8.51 µM.

What about the TGI (UACC-257; UACC-257, five-dose) of the same compound?
Its TGI is 3.39 µM.

Which results are given for O=C1C(Cl)=C(c2c(O)c3c(=O)n(-c4ccccc4)c4ccccc4c3oc2=O)C(=O)c2ccccc21 [compound 6, 3-(3-Chloro-1,4-dioxo-1,4-dihydronaphthalen-2-yl)-4-hydroxy-6-phenyl-2H-pyrano[3,2-c]quinoline-2,5(6H)-dione]?
mechanism of ERK2 inhibition (ERK2): competitive inhibition; concentration at which inhibition of colony forming ability starts (A375 cells): 2.5 µM
